Laboratory results reported in article PMC4651627 (The Journal of organic chemistry, 2015).

Columns and labels:
NCI 60-cell line screen = conditions: cited from earlier work
MDA-MB-231 = assay type: cell-based, human
[1] = test system: small panel of cell lines (five human tumor cell lines, MCF-10A, NIH/3T3); assay: MTT cytotoxicity assay, summary over the panel of cell lines; assay type: cell-based
U937 cells [2] = assay: Cell apoptosis analysis by flow cytometry; assay type: cell-based, human; conditions: 90 nM, 48 h, control cells 13.2%
U937 cells [3] = assay: Cell cycle analysis by flow cytometry; assay type: cell-based, human; conditions: 90 nM, 48 h
How it was run: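 Exponentially growing U937 cells in RPMI-1640 with 10% FBS received test compound in DMSO (final 90 nM) or an equal amount of DMSO. After 48 h at 37 °C in CO2, cells were PBS-washed, fixed overnight in 70% ice-cold ethanol at 4 °C, and RNase-treated (100 µg/ml, 37 °C, 30 min).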

[4] = test system: MDA-MB-231 breast cancer cells; assay: DNA fragmentation analysis; assay type: cell-based, human

In the case of `C/C=C(\C)C(=O)O[C@@H]1[C@@H](O)[C@@H]2O[C@H]3[C@H](O[C@@H](CCC)CCCCCCC(=O)CCC(=O)OC[C@@H](O2)[C@H]1OC(=O)/C=C/c1ccccc1)O[C@H](C)[C@H](OC(C)=O)[C@@H]3O` [Ipomoeassin A], the “growth inhibition of different cancer cells” value (NCI 60-cell line screen) is listed as “strong and selective growth inhibition”.
For `C/C=C(\C)C(=O)O[C@@H]1[C@@H](O)[C@@H]2O[C@H]3[C@H](O[C@@H](CCCCC)CCCCCCC(=O)CCC(=O)OC[C@@H](O2)[C@H]1OC(=O)/C=C/c1ccccc1)O[C@H](C)[C@H](OC(C)=O)[C@@H]3O` [Ipomoeassin F], the IC90 (MDA-MB-231) was 100 nM, the “difference in toxicity between two cancer cell lines (U937 and MCF7)” value ([1]; U937 vs MCF7) was ~ 8 fold and the “selectivity between tumor and non-tumor cell lines” value ([1]; tumor lines vs MCF-10A and NIH/3T3) was “no selectivity between tumor and non-tumor cell lines was observed”. For the same compound, the “percentage of apoptotic cells” value (U937 cells [2]) was 33.6%, the G1 arrest (U937 cells [3]) was ~ 25% and the “reduction of cell population in the G2/M phase” value (U937 cells [3]) was ~ 21%. For the same compound, the DNA fragmentation ([4]; 100 nM ipomoeassin F (IC90), MDA-MB-231, 72 h) was “smaller DNA fragments”.
In the case of `CN[C@@H]1C[C@H]2O[C@@](C)([C@@H]1OC)n1c3ccccc3c3c4c(c5c6ccccc6n2c5c31)C(=O)NC4` [staurosporine, reference compound], the “DNA fragmentation (positive control)” value ([4]; 750 nM staurosporine (Figure 5), MDA-MB-231) is reported as “smaller DNA fragments”.
